Blank lines part the entries; values can stand above or below the molecule they belong to.
Legend:
[1] = target: T1, AtGCL (WT γ-glutamylcysteine ligase) (Arabidopsis thaliana, UniProt P46309); test: inhibition of GCL activity; format: biochemical; conditions: read-out: GSH
T1 sequence (P46309 74-522): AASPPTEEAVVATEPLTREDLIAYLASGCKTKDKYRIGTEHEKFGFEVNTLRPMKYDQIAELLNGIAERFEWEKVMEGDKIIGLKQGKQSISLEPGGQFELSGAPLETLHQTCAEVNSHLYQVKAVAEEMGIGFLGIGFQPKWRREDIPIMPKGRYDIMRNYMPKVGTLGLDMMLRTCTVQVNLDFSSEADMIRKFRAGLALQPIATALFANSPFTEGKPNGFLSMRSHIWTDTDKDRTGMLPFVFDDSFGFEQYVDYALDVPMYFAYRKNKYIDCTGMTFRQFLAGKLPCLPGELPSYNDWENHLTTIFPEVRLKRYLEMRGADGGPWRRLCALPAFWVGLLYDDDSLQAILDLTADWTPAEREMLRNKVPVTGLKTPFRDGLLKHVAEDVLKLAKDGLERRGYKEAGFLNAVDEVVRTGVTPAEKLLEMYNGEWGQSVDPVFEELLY
Method in brief: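 Recombinant His-tagged AtGCL from E. coli Rosetta-gami DE3, purified by Ni²⁺ affinity, cleaved with TEV protease, then passed through a second Ni²⁺ step. Pyruvate kinase/lactate dehydrogenase-coupled assay at pH 7.0 (100 mM MOPSO, 150 mM NaCl, 20 mM MgCl₂). […] Reaction started with 50 µg enzyme; A340 monitored.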

purified protein [2] = substrate: N[C@@H](CCC(=O)O)C(=O)O; test: purified protein; format: biochemical, Arabidopsis thaliana; conditions: 20 mM cysteine, 20 mM ATP, 20 mM MgCl2, pH 7.0, oxidized homo-dimer
purified protein [3] = substrate: N[C@@H](CS)C(=O)O; test: purified protein; format: biochemical, Arabidopsis thaliana; conditions: 20 mM ATP, 80 mM glutamate, 20 mM MgCl2, pH 7.0, oxidized homo-dimer

activity at 2000 µM [1]: 49 ± 4%
Molecule: N[C@@H](CCC(=O)N[C@@H](CS)C(=O)NCC(=O)O)C(=O)O [GSH]

B1: AtGCL (WT γ-glutamylcysteine ligase) (Arabidopsis thaliana) (protein)
chain: T1 sequence (P46309 74-522)
Km (purified protein [2]): 6.64 ± 1.02 mM
Km (purified protein [3]): 0.34 ± 0.12 mM

Reference: PMC6463388 (Biochemical Journal, 2019)
